In ChEMBL document CHEMBL1131440, “Synthesis and potent antifolate activity and cytotoxicity of B-ring deaza analogues of the nonpolyglutamatable dihydrofolate reductase inhibitor Nalpha-(4-amino-4-deoxypteroyl)-Ndelta-hemiphthaloyl- L-ornithine (PT523)” (J Med Chem, 1998):

Assays:
[1] = tested on: COLO 205; test: Compound was evaluated for in vitro activity against COLO 205 Colon cell lines (Human tumor cells ); type: functional, cell-based
Method in brief: (§1)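 Total protein then stained with sulforhodamine B following the standard NCI protocol. Data supplied by the NCI Developmental Therapeutics Program.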

[2] = tested on: MCF7; test: Compound was evaluated for in vitro activity against MCF-7 breast cancer cell lines (Human tumor cells ); type: functional, cell-based; method in brief: as §1
[3] = tested on: KM12; test: Compound was evaluated for in vitro activity against KM-12 Colon cell lines (Human tumor cells ); type: functional, cell-based
Method in brief: (§2)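 NCI Developmental Therapeutics Program human tumor cell panel; drug exposure in 96-well plates for the last 48 h of a 72-h incubation, then cells stained for total protein with sulforhodamine B per the standard NCI protocol. Data supplied by NCI.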

[4] = tested on: MDA-MB-435; test: Compound was evaluated for in vitro activity against MDA-MB-435 breast cancer cell lines (Human tumor cells ); type: functional, cell-based; method in brief: as §2
[5] = tested on: NCI-H522; test: Compound was evaluated for in vitro activity against NCI-H522 lung cancer cell lines (Human tumor cells ); type: functional, cell-based; method in brief: as §2
[6] = tested on: SR; test: Compound was evaluated for in vitro activity against SR leukemia cell lines (Human tumor cells ); type: functional, cell-based; method in brief: as §2
[7] = tested on: K562; test: Compound was evaluated for in vitro activity against K562 leukemia cell lines (Human tumor cells ); type: functional, cell-based; method in brief: as §2
[8] = tested on: HL-60; test: Compound was evaluated for in vitro activity against HL-60(TB) leukemia cell lines (Human tumor cells ); type: functional, cell-based; method in brief: as §2
[9] = tested on: TK-10; test: Compound was evaluated for in vitro activity against TK-10 kidney cell lines (Human tumor cells ); type: functional, cell-based; method in brief: as §2
[10] = tested on: BT-549; test: Compound was evaluated for in vitro activity against BT-549 breast cancer cell lines (Human tumor cells ); type: functional, cell-based; method in brief: as §2
[11] = tested on: RPMI-8226; test: Compound was evaluated for in vitro activity against RPMI-8226 leukemia cell lines (Human tumor cells ); type: functional, cell-based; method in brief: as §2
[12] = tested on: SF-539; test: Compound was evaluated for in vitro activity against SF-539 CNS cell lines (Human tumor cells ); type: functional, cell-based; method in brief: as §1
[13] = tested on: EKVX; test: Compound was evaluated for in vitro activity against EKVX lung cancer cell lines (Human tumor cells ); type: functional, cell-based; method in brief: as §2
[14] = tested on: Malme-3M; test: Compound was evaluated for in vitro activity against MALME-3M Melanoma cell lines (Human tumor cells ); type: functional, cell-based; method in brief: as §2
[15] = tested on: HOP-92; test: Compound was evaluated for in vitro activity against HOP-92 lung cancer cell lines (Human tumor cells ); type: functional, cell-based; method in brief: as §2
[16] = tested on: ACHN; test: Compound was evaluated for in vitro activity against ACHN kidney cell lines (Human tumor cells ); type: functional, cell-based; method in brief: as §2
[17] = tested on: SF-295; test: Compound was evaluated for in vitro activity against SF-295 CNS cell lines (Human tumor cells ); type: functional, cell-based; method in brief: as §2
[18] = tested on: MOLT-4; test: Compound was evaluated for in vitro activity against MOLT-4 leukemia cell lines (Human tumor cells ); type: functional, cell-based; method in brief: as §2
[19] = tested on: PC-3; test: Compound was evaluated for in vitro activity against PC-3 prostate cell lines (Human tumor cells ); type: functional, cell-based; method in brief: as §2
[20] = tested on: LOX IMVI; test: Compound was evaluated for in vitro activity against LOXIMV1 Melanoma cell lines (Human tumor cells ); type: functional, cell-based; method in brief: as §1
[21] = tested on: SF-268; test: Compound was evaluated for in vitro activity against SF-268 CNS cell lines (Human tumor cells ); type: functional, cell-based; method in brief: as §2
[22] = tested on: CCRF-CEM; test: Compound was evaluated for in vitro activity against CCRF-CEM leukemia cell lines (Human tumor cells ); type: functional, cell-based; method in brief: as §2
[23] = tested on: SK-MEL-2; test: Compound was evaluated for in vitro activity against SK-MEL-2 Melanoma cell lines (Human tumor cells ); type: functional, cell-based; method in brief: as §2
[24] = tested on: IGROV-1; test: Compound was evaluated for in vitro activity against IGROV1 Ovary cell lines (Human tumor cells ); type: functional, cell-based; method in brief: as §2
[25] = tested on: OVCAR-3; test: Compound was evaluated for in vitro activity against OVCAR-3 Ovary cell lines (Human tumor cells ); type: functional, cell-based; method in brief: as §1
[26] = tested on: T47D; test: Compound was evaluated for in vitro activity against T-47D breast cancer cell lines (Human tumor cells ); type: functional, cell-based; method in brief: as §2
[27] = tested on: HCT-116; test: Compound was evaluated for in vitro activity against HCT116 Colon cell lines (Human tumor cells ); type: functional, cell-based; method in brief: as §2
[28] = tested on: OVCAR-5; test: Compound was evaluated for in vitro activity against OVCAR-5 Ovary cell lines (Human tumor cells ); type: functional, cell-based; method in brief: as §2
[29] = tested on: NCI-H226; test: Compound was evaluated for in vitro activity against NCI-H226 lung cancer cell lines (Human tumor cells ); type: functional, cell-based; method in brief: as §2
[30] = tested on: RXF 393; test: Compound was evaluated for in vitro activity against RXF-393 kidney cell lines (Human tumor cells ); type: functional, cell-based; method in brief: as §2
[31] = target: T1, Dihydrofolate reductase (Homo sapiens, UniProt P00374); test: Compound was evaluated for the inhibition of Dihydrofolate reductase at concentration ranged from 0.15-0.50 uM
T1 sequence (P00374 whole entry): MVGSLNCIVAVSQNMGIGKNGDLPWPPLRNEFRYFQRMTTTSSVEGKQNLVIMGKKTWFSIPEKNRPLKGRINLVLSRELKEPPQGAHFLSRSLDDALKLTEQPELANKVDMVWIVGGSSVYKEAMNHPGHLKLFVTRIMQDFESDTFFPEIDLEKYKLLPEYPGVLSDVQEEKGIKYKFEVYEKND

[32] = tested on: A549; test: Compound was evaluated for in vitro activity against A549/ATCC lung cancer cell lines (Human tumor cells )
[33] = tested on: SNB-; test: Compound was evaluated for in vitro activity against […] CNS cell lines (Human tumor cells ); type: functional, cell-based; method in brief: as §2
[34] = tested on: OVCAR-4; test: Compound was evaluated for in vitro activity against OVCAR-4 Ovary cell lines (Human tumor cells ); type: functional, cell-based; method in brief: as §2
[35] = tested on: HCC 2998; test: Compound was evaluated for in vitro activity against HCC2998 Colon cell lines (Human tumor cells ); type: functional, cell-based; method in brief: as §2
[36] = tested on: Hs-578T; test: Compound was evaluated for in vitro activity against Hs 578.T breast cancer cell lines (Human tumor cells ); type: functional, cell-based; method in brief: as §2
[37] = tested on: M14; test: Compound was evaluated for in vitro activity against M14 Melanoma cell lines (Human tumor cells ); type: functional, cell-based; method in brief: as §2
[38] = tested on: UACC-62; test: Compound was evaluated for in vitro activity against UACC-62 Melanoma cell lines (Human tumor cells ); type: functional, cell-based; method in brief: as §2
[39] = tested on: U-251; test: Compound was evaluated for in vitro activity against U251 CNS cell lines (Human tumor cells ); type: functional, cell-based; method in brief: as §2
[40] = tested on: HCT-15; test: Compound was evaluated for in vitro activity against HCT-15 Colon cell lines (Human tumor cells ); type: functional, cell-based; method in brief: as §2
[41] = tested on: SK-MEL-28; test: Compound was evaluated for in vitro activity against SK-MEL28 Melanoma cell lines (Human tumor cells ); type: functional, cell-based; method in brief: as §2
[42] = tested on: SK-MEL-5; test: Compound was evaluated for in vitro activity against SK-MEL-5 Melanoma cell lines (Human tumor cells ); type: functional, cell-based; method in brief: as §2
[43] = tested on: OVCAR-8; test: Compound was evaluated for in vitro activity against OVCAR-8 Ovary cell lines (Human tumor cells ); type: functional, cell-based; method in brief: as §2
[44] = tested on: NCI/ADR-RES; test: Compound was evaluated for in vitro activity against NCI/ADR-RES breast cancer cell lines (Human tumor cells ); type: functional, cell-based; method in brief: as §1
[45] = tested on: NCI-H23; test: Compound was evaluated for in vitro activity against NCI-H23 lung cancer cell lines (Human tumor cells ); type: functional, cell-based; method in brief: as §2
[46] = tested on: 786-0; test: Compound was evaluated for in vitro activity against 786-0 kidney cell lines (Human tumor cells ); type: functional, cell-based; method in brief: as §2
[47] = tested on: DU-145; test: Compound was evaluated for in vitro activity against DU-145 prostate cell lines (Human tumor cells ); type: functional, cell-based; method in brief: as §2
[48] = Compound was tested for in vitro antitumor activity, using SCC25 human head and neck squamous carcinoma cells; type: functional; settings: SCC-25
Method in brief: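 Clonogenic assay: SCC25 cells exposed to graded drug concentrations for 72 h at 37 °C, 5% CO2, in DMEM with 10% FBS and hydrocortisone ([…]). Then replated as single cells at drug-dependent densities and grown in drug-free medium 10-14 days. Colonies stained with crystal violet; only colonies of ≥50 cells scored. IC50 is mean ± SD of ≥3 assays on different days.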

[49] = tested on: UACC-257; test: Compound was evaluated for in vitro activity against UACC-257 Melanoma cell lines (Human tumor cells ); type: functional, cell-based; method in brief: as §2
[50] = tested on: NCI-H460; test: Compound was evaluated for in vitro activity against NCI-H460 lung cancer cell lines (Human tumor cells ); type: functional, cell-based; method in brief: as §2
[51] = tested on: A498; test: Compound was evaluated for in vitro activity against A498 kidney cell lines (Human tumor cells ); type: functional, cell-based; method in brief: as §2

SMILES: Cc1c(CNc2ccc(C(=O)NC(CCCNC(=O)c3ccccc3C(=O)O)C(=O)O)cc2)cnc2nc(N)nc(N)c12 (stereo not given)
- IC50 [1]: 6.7 nM
- IC50 [2]: 0.7 nM
- IC50 [3]: 0.52 nM
- IC50 [4]: 0.6 nM
- IC50 [5]: 1.5 nM
- IC50 [6]: 0.45 nM
- IC50 [7]: < 0.1 nM
- IC50 [8]: < 1 nM
- IC50 [9]: > 1000 nM
- IC50 [10]: > 1000 nM
- IC50 [11]: 0.84 nM
- IC50 [12]: 0.46 nM
- IC50 [13]: 2.5 nM
- IC50 [14]: 47 nM
- IC50 [15]: > 1000 nM
- IC50 [16]: 0.39 nM
- IC50 [17]: 0.59 nM
- IC50 [18]: 0.57 nM
- IC50 [19]: < 0.1 nM
- IC50 [20]: < 0.1 nM
- IC50 [21]: 0.36 nM
- IC50 [22]: 0.57 nM
- IC50 [23]: > 1000 nM
- IC50 [24]: 0.52 nM
- IC50 [25]: 17 nM
- IC50 [26]: > 1000 nM
- IC50 [27]: 0.58 nM
- IC50 [28]: 200 nM
- IC50 [29]: 0.62 nM
- IC50 [30]: 380 nM
- Ki [31]: 0.0004 nM
- IC50 [32]: 0.42 nM
- IC50 [33]: 2.2 nM
- IC50 [34]: > 1000 nM
- IC50 [35]: 0.9 nM
- IC50 [36]: 100 nM
- IC50 [37]: 0.66 nM
- IC50 [38]: 0.4 nM
- IC50 [39]: 3.6 nM
- IC50 [40]: 0.45 nM
- IC50 [41]: 190 nM
- IC50 [42]: 0.64 nM
- IC50 [43]: 0.32 nM
- IC50 [44]: 0.3 nM
- IC50 [45]: 1.5 nM
- IC50 [46]: < 0.1 nM
- IC50 [47]: < 1 nM
- IC50 [48]: 0.72 nM
- IC50 [49]: 470 nM
- IC50 [50]: 0.38 nM
- IC50 [51]: > 1000 nM

SMILES: Nc1nc(N)c2nc(CNc3ccc(C(=O)NC(CCCNC(=O)c4ccccc4C(=O)O)C(=O)O)cc3)cnc2n1 (stereo not given)
- IC50 [3]: 2.2 nM
- IC50 [4]: 3.1 nM
- IC50 [5]: 6.5 nM
- IC50 [6]: 0.42 nM
- IC50 [7]: 0.3 nM
- IC50 [8]: 0.41 nM
- IC50 [9]: 9.6 nM
- IC50 [10]: > 1000 nM
- IC50 [11]: > 100 nM
- IC50 [12]: 2.3 nM
- IC50 [15]: 7.5 nM
- IC50 [16]: 0.81 nM
- IC50 [17]: 0.51 nM
- IC50 [18]: 5.2 nM
- IC50 [19]: > 100 nM
- IC50 [20]: 0.23 nM
- IC50 [21]: 0.73 nM
- IC50 [22]: 1.5 nM
- IC50 [23]: > 100 nM
- IC50 [24]: > 100 nM
- IC50 [25]: 46 nM
- IC50 [26]: > 1000 nM
- IC50 [27]: 0.18 nM
- IC50 [28]: 1 nM
- IC50 [29]: > 100 nM
- IC50 [30]: 8.6 nM
- Ki [31]: 0.00035 nM
- IC50 [32]: 0.57 nM
- IC50 [33]: > 100 nM
- IC50 [34]: > 100 nM
- IC50 [35]: 1.3 nM
- IC50 [36]: > 100 nM
- IC50 [37]: > 100 nM
- IC50 [38]: 0.56 nM
- IC50 [39]: 5.2 nM
- IC50 [40]: 0.6 nM
- IC50 [42]: 4.7 nM
- IC50 [43]: 0.53 nM
- IC50 [45]: 2.6 nM
- IC50 [46]: 0.5 nM
- IC50 [48]: 1.8 nM
- IC50 [49]: 25 nM
- IC50 [50]: 0.43 nM
- IC50 [51]: > 1000 nM
